Test results as given in paper PMC5915676 (Cell chemical biology, 2016).
Residue numbers refer to the chain shown, from its start. Entries after “also recorded” stand apart in the source; their conditions may differ. Where two headings read alike, the source gives them in different places.

Legend:
MDA-MB-468 cells [1] = details: 30 μM, ref Mullarky et al., 2016, cited from earlier work
[2] = ref Mullarky et al., 2016; cited from earlier work
[3] = system: panel of cancer cell lines along with one immortalized human breast epithelial cell line; test: MTT cell viability assay, cell line panel; type: cell-based
[4] = system: SKOV3 GFP KO control cells; test: 6-day proliferation assay; type: cell-based, human; details: 50 μM PKUMDL-WQ-2201, 6 days
In short: (§1)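 SKOV3 control (sgRNA against GFP) and PHGDH knockout cells were used. Knockout was made by lentiCRISPR with an exon 8 sgRNA, puromycin selection and single-cell clones, and was western-validated. Cells were grown in RPMI-1640 with 10% FBS and plated at 10,000 cells/well in triplicate. After 24 h they received DMSO or compound, and viable cells were counted daily for 6 days by trypan-blue exclusion on a hemocytometer. Data are mean ± SEM, n=3 biological replicates, two-tailed Student's t-test.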

[5] = system: serine biosynthesis pathway in SKOV3 GFP KO cells; test: U-13C-glucose stable isotope labeling, LC-HRMS; type: cell-based, human
HCC70 cells = test: MTT cell viability assay; type: cell-based, human; details: read-out: EC50, antitumor activity (cell viability), HCC70, 72 h
ZR-75-1 cells = test: MTT cell viability assay; type: cell-based, human; details: selectivity, PHGDH amplified vs non-dependent line
MCF-7 cells = test: MTT cell viability assay; type: cell-based, human; details: read-out: EC50 (cell viability), MCF-7, 72 h
SKOV3 PHGDH KO cells = test: 6-day proliferation assay; type: cell-based, human; details: 50 μM PKUMDL-WQ-2201, 6 days
In short: as §1

MCF-10A cells = test: MTT cell viability assay; type: cell-based, human
PHGDH = biological target: T1, PHGDH (Homo sapiens, UniProt O43175); test: PHGDH enzyme assay coupled with PSAT1 reaction; type: biochemical
T1 sequence (O43175 1-533): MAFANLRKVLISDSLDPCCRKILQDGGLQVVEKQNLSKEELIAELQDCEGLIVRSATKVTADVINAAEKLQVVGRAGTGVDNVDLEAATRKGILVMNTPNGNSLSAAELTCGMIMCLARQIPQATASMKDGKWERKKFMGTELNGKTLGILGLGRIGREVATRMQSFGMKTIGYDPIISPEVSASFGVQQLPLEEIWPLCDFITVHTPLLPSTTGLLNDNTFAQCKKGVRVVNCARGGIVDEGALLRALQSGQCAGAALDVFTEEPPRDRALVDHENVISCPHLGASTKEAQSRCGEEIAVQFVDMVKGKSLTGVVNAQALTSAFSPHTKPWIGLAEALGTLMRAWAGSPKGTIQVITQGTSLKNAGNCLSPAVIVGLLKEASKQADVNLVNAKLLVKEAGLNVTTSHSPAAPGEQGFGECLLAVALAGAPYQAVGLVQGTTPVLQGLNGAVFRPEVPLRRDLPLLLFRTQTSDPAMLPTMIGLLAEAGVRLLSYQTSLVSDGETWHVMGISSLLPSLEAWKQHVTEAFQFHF
In short: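 Full-length human PHGDH and PSAT1 were His-purified from E. coli BL21(DE3) (pET21a(+)) by Ni-NTA then gel filtration. PHGDH activity was measured coupled to the upstream PSAT1 reaction. For cofactor competition, enzyme was preincubated 10 min at 25°C with NADH and compound, and Pser was added to start the reaction. For combinations, fixed first-compound levels (0–200 μM) were mixed with second-compound series (0–200 μM) and preincubated with enzyme.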

MDA-MB-468 cells [6] = test: MTT cell viability assay; type: cell-based, human; details: read-out: EC50, antitumor activity (cell viability), MDA-MB-468, 72 h
PHGDH mutant T59A = biological target: T2, PHGDH mutant T59A (Homo sapiens, UniProt O43175, T60A); test: PHGDH enzyme assay, mutant T59A; type: biochemical; details: read-out: IC50, PHGDH enzyme inhibition
T2 sequence (O43175 1-533 T60A): T1 sequence (O43175 1-533) with T60A
In short: (§2)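 Point mutants were made by QuikChange site-directed mutagenesis of pET-21a(+) wild-type human PHGDH and sequence-verified. Each was expressed in E. coli and purified like the wild type, then assayed for activity and inhibition in the same PSAT1-coupled PHGDH assay.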

MDA-MB-468 xenografts = test: MDA-MB-468 xenograft mouse model; type: in vivo, NOD.CB17 Scid/J mice; details: 20, 10 and 5 mg/kg/day IP, 30 days of drug delivery, vs vehicle
MDA-MB-231 cells = test: MTT cell viability assay; type: cell-based, human; details: read-out: EC50 (cell viability), MDA-MB-231, 72 h
MDA-MB-231 xenografts = test: MDA-MB-231 xenograft mouse model; type: in vivo, NOD.CB17 Scid/J mice; details: 20 mg/kg/day IP
PHGDH mutant T56AK57A = biological target: T3, PHGDH mutant T56AK57A (Homo sapiens, UniProt O43175, K58A/T57A); test: PHGDH enzyme assay, mutant T56AK57A; type: biochemical; details: read-out: IC50, PHGDH enzyme inhibition
T3 sequence (O43175 1-533 T57A/K58A): T1 sequence (O43175 1-533) with T57A, K58A
In short: as §2

[7] = Body weight of xenograft mice during treatment; type: in vivo; details: over the course of the xenograft experiments
[8] = 37 μM PKUMDL-WQ-2101, 291 μM PKUMDL-WQ-2201, 24 h treatment

CBR-5884
inhibition of growth of MDA-MB-468 cells (MDA-MB-468 cells [1]; serine-deplete media): 80% to 90%
inhibition of growth of MDA-MB-468 cells (MDA-MB-468 cells [1]; serine-replete media): 35% to 60%
stability in mouse plasma [2]: unstable in mouse plasma

CCNC(=S)N/N=C/c1ccc(-c2ccc(C(=O)O)c(Cl)c2)o1 [PKUMDL-WQ-2201]
bioactivity in the other three PHGDH non-amplified breast cancer cell lines ([3]; lines other than ZR-75-1): No bioactivities
EC50 ([3]; read-out: EC50 in PHGDH amplified breast cancer cells, serine-replete media): < 10 µM
cell growth [4]: suppressed
m+2, m+6 and m+7 glucose labeling in UTP and ATP [5, 8]: decreases
m+2 glucose incorporation into glutathione [5, 8]: decreases in m+2
reduction of glucose incorporation into serine and glycine ([5]; about IC50 (37 μM PKUMDL-WQ-2101, 291 μM PKUMDL-WQ-2201), 24 h treatment): more than 50%
EC50 (HCC70 cells): 10 µM
fold more active in MDA-MB-468 and HCC70 than in ZR-75-1 (ZR-75-1 cells): 13- to 18 fold
EC50 (MCF-7 cells): > 200 µM
cell growth (SKOV3 PHGDH KO cells): remained unaffected
cytotoxic effects (MCF-10A cells): weak cytotoxic effects
combination effect on PHGDH inhibition (Combination Index) (PHGDH; PKUMDL-WQ-2101 kept at 25 μM, PKUMDL-WQ-2201 1 to 200 μM): synergistic interactions
combination effect on PHGDH inhibition (Combination Index) (PHGDH; PKUMDL-WQ-2202 kept at 25 μM, PKUMDL-WQ-2201 varied): antagonism
competition with cofactor NADH (PHGDH; compound 50 μM, NADH 5 to 40 μM): did not bound in the cofactor site
IC50 (PHGDH; read-out: IC50, PHGDH enzyme inhibition, WT PHGDH): 35.7 ± 8.6 µM
EC50 (MDA-MB-468 cells [6]): 6.9 µM
IC50 (PHGDH mutant T59A): 69 ± 40 µM
tumor growth (MDA-MB-468 xenografts): substantial inhibitory effects; also recorded: significantly suppressed the growth of tumors
EC50 (MDA-MB-231 cells): > 200 µM
tumor growth (MDA-MB-231 xenografts): neither PKUMDL-WQ-2101 nor PKUMDL-WQ-2201 affected tumor growth
IC50 (PHGDH mutant T56AK57A): > 300 µM
body weight (tolerability) [7]: able to maintain normal body weight
